pIC50: −log10 of the molar value.
What was measured:
Type in all cases: functional, cell-based
[1] = tested on: SK-BR-3; assay: Antiproliferative activity against human SKBR3 cells expressing HER2 after 72 hrs by MTS/PMS assay; conditions: SK-BR-3, 72 h
Outline: (§1)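 Cells kept in Advanced DMEM/F12 (1:1) with non-essential amino acids, 2 mM L-glutamine, penicillin, streptomycin and 10% FBS at 37 °C, 5% CO2. Seeded at 2000/well, attached overnight. Compound added in DMSO across a concentration range (1% DMSO final) for 72 h. Viable cells read by MTS/PMS and normalized to 1% DMSO controls (100%). IC50 taken from separate triplicate experiments.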

[2] = tested on: MCF7; assay: Antiproliferative activity against human MCF7 cells expressing estrogen receptor after 72 hrs by MTS/PMS assay; conditions: MCF7, 72 h; outline: as §1
[3] = Antiproliferative activity against human androgen-dependent LNCaP-LN3 cells after 72 hrs by MTS/PMS assay; conditions: LNCaP-LN3, 72 h; outline: as §1
[4] = Antiproliferative activity against human androgen-independent PC3MM2 cells after 72 hrs by MTS/PMS assay; conditions: PC3MM2, 72 h; outline: as §1

| pIC50 [1] | pIC50 [2] | SMILES | pIC50 [3] | pIC50 [4] |
| --- | --- | --- | --- | --- |
| 5.03 | 4.95 | COc1cccc(-c2cc(C(=O)Nc3cc4ccc(O[C@@H]5C[C@H](O)CCO5)c(C)c4oc3=O)ccc2OC)c1 | 5.07 |  |
| 5.84 | 4.76 | COc1cccc(-c2cc(C(=O)Nc3cc4ccc(O[C@@H]5OCC[C@@H](O)[C@H]5O)c(OC)c4oc3=O)ccc2OC)c1 | 5.64 | 4.97 |
| 4.23 | < 4.00 | COc1cccc(-c2cc(C(=O)Nc3cc4cc(OC)c(OC5OC(C)(C)[C@H](OC)[C@@H](O)[C@H]5O)c(C)c4oc3=O)ccc2OC)c1 (stereo not given in full) | 4.58 | < 4.00 |
| 5.02 | 5.47 | COc1cccc(-c2cc(C(=O)Nc3cc4cc(OC)c(O[C@@H]5O[C@H](CO)C[C@@H](O)[C@H]5O)c(C)c4oc3=O)ccc2OC)c1 | 5.33 | 5.23 |
| 5.52 | 5.94 | COc1cccc(-c2cc(C(=O)Nc3cc4ccc(OC(N)=O)c(C)c4oc3=O)ccc2OC)c1 | 5.58 | 5.20 |
| < 4.00 | < 4.00 | COc1cccc(-c2cc(C(=O)Nc3cc4ccc(O[C@H]5OCC[C@H]5O)c(C)c4oc3=O)ccc2OC)c1 | 5.27 |  |
| 5.95 | 5.28 | Cc1c(OCCCN(C)C)ccc2cc(NC(=O)c3cc4ccccc4[nH]3)c(=O)oc12 |  | 4.86 |
| 4.86 | 5.05 | COc1cccc(-c2cc(C(=O)Nc3cc4ccc(OC5OC(C)(C)[C@H](OC)[C@@H](O)[C@H]5O)c(OC)c4oc3=O)ccc2OC)c1 (stereo not given in full) | 6.96 | 5.84 |
| 6.11 | 5.49 | COc1c(OCCCN(C)C)ccc2cc(NC(=O)c3ccc(O)c(CC=C(C)C)c3)c(=O)oc12 |  | 5.03 |
| 5.12 |  | CO[C@@H]1[C@@H](OC(N)=O)[C@@H](O)[C@H](Oc2ccc3cc(NC(=O)c4ccc(O)c(CC=C(C)C)c4)c(=O)oc3c2C)OC1(C)C |  |  |
| 4.93 | 4.84 | COc1cccc(-c2cc(C(=O)Nc3cc4ccc(O[C@@H]5O[C@H](CO)C[C@@H](O)[C@H]5O)c(OC)c4oc3=O)ccc2OC)c1 | 5.17 | 4.75 |
| 6.32 | 6.24 | Cc1c(OC2CCN(C)CC2)ccc2cc(NC(=O)c3cc4ccccc4[nH]3)c(=O)oc12 | 4.93 | 4.94 |
| 5.86 | < 4.00 | COc1cccc(-c2cc(C(=O)Nc3cc4cc(OC)c(O[C@@H]5C[C@H](O)CCO5)c(C)c4oc3=O)ccc2OC)c1 | 5.49 | 5.63 |
| 6.38 | 6.24 | COc1cc2cc(NC(=O)c3ccc(OC(C)=O)c(CC=C(C)C)c3)c(=O)oc2c(C)c1OC1CCN(C)CC1 |  | 5.85 |
| 5.97 | 5.79 | COc1c(OC2CCN(C)CC2)ccc2cc(NC(=O)c3ccc(OC(C)=O)c(CC=C(C)C)c3)c(=O)oc12 |  | 5.40 |
| 6.11 | 5.67 | COc1c(OCCCN(C)C)ccc2cc(NC(=O)c3ccc(OC(C)=O)c(CC=C(C)C)c3)c(=O)oc12 |  | 5.34 |
| 5.46 | 5.81 | COc1cccc(-c2cc(C(=O)Nc3cc4ccc(OC5CC(C)(C)C[C@@H](O)[C@H]5O)c(OC)c4oc3=O)ccc2OC)c1 (stereo not given in full) |  |  |
| < 4.00 | < 4.00 | COc1cccc(-c2cc(C(=O)Nc3cc4cc(OC)c(OS(=O)(=O)c5ccc(C)cc5)c(C)c4oc3=O)ccc2OC)c1 |  | < 4.00 |
| < 4.00 | < 4.00 | COc1cccc(-c2cc(C(=O)Nc3cc4cc(OC)c(O[C@H]5C[C@H](O)CCO5)c(C)c4oc3=O)ccc2OC)c1 | 5.83 | 5.91 |
|  |  | CC(C)=CCc1cc(C(=O)Nc2cc3ccc(OC4CCN(C)CC4)c(C)c3oc2=O)ccc1O |  | 5.86 |
| 5.20 | 5.07 | COc1cccc(-c2cc(C(=O)Nc3cc4ccc(OC5CC(C)C[C@@H](O)[C@H]5O)c(OC)c4oc3=O)ccc2OC)c1 (stereo not given in full) |  |  |
| 5.14 | 5.02 | COc1cccc(-c2cc(C(=O)Nc3cc4cc(OC)c(O[C@@H]5OCC[C@@H](O)[C@H]5O)c(C)c4oc3=O)ccc2OC)c1 | 4.89 | 4.62 |
| 5.09 | 4.99 | COc1cccc(-c2cc(C(=O)Nc3cc4cc(OC)c(OC5CCC[C@@H](O)[C@H]5O)c(C)c4oc3=O)ccc2OC)c1 (stereo not given in full) |  |  |

| pIC50 [1] | pIC50 [2] | SMILES | pIC50 [3] | pIC50 [4] |
| --- | --- | --- | --- | --- |
| 4.97 | 5.04 | COc1cccc(-c2cc(C(=O)Nc3cc4ccc(OC5CN(C(C)=O)C[C@@H](O)[C@H]5O)c(C)c4oc3=O)ccc2OC)c1 (stereo not given in full) | 6.15 | 5.65 |
| 5.75 | 5.51 | COc1cccc(-c2cc(C(=O)Nc3cc4ccc(OCCN(C)C)c(OC)c4oc3=O)ccc2OC)c1 | 5.28 | 5.21 |
| 4.11 | 5.25 | COc1cccc(-c2cc(C(=O)Nc3cc4ccc(OC(N)=O)c(OC)c4oc3=O)ccc2OC)c1 | 5.32 | < 4.00 |
| < 4.00 | < 4.00 | COc1cccc(-c2cc(C(=O)Nc3cc4ccc(OS(=O)(=O)c5ccc(C)cc5)c(OC)c4oc3=O)ccc2OC)c1 | 6.96 |  |
| < 4.00 | < 4.00 | COc1cccc(-c2cc(C(=O)Nc3cc4cc(OC)c(OC5CC(C)C[C@@H](O)[C@H]5O)c(C)c4oc3=O)ccc2OC)c1 (stereo not given in full) |  |  |
|  |  | CC(=O)Oc1ccc(C(=O)Nc2cc3ccc(OC4CCN(C)CC4)c(C)c3oc2=O)cc1CC=C(C)C |  | 5.67 |
| 6.43 |  | CO[C@@H]1[C@@H](O)[C@@H](O)[C@H](Oc2ccc3cc(NC(=O)c4cc5ccccc5[nH]4)c(=O)oc3c2C)OC1(C)C |  |  |
| 4.69 | 5.06 | COc1cccc(-c2cc(C(=O)Nc3cc4ccc(OC(C)=O)c(OC)c4oc3=O)ccc2OC)c1 | 4.84 | 4.71 |
| < 4.00 | < 4.00 | COc1cccc(-c2cc(C(=O)Nc3cc4ccc(OS(=O)(=O)c5ccc(C)cc5)c(C)c4oc3=O)ccc2OC)c1 | 6.24 | < 4.00 |
| < 4.00 | < 4.00 | COc1cccc(-c2cc(C(=O)Nc3cc4cc(OC)c(OS(C)(=O)=O)c(C)c4oc3=O)ccc2OC)c1 | < 4.00 |  |
| 5.70 |  | CO[C@@H]1[C@@H](O)[C@@H](O)[C@H](Oc2ccc3cc(NC(=O)CCCCC(=O)Nc4cc5ccc(O[C@H]6OC(C)(C)[C@@H](OC)[C@H](O)[C@@H]6O)cc5oc4=O)c(=O)oc3c2C)OC1(C)C |  |  |
| < 4.30 | < 4.30 | COc1cccc(-c2cc(C(=O)Nc3cc4ccc(OCC(O)CO)c(C)c4oc3=O)ccc2OC)c1 (stereo not given) |  | 6.72 |
| 6.30 |  | CO[C@@H]1[C@@H](O)[C@@H](O)[C@H](Oc2ccc3cc(NC(=O)c4ccc(O)c(CC=C(C)C)c4)c(=O)oc3c2C)OC1(C)C |  |  |
| 5.13 | 5.26 | COc1cccc(-c2cc(C(=O)Nc3cc4ccc(OC5CCC[C@@H](O)[C@H]5O)c(OC)c4oc3=O)ccc2OC)c1 (stereo not given in full) |  |  |
| 6.41 | 6.10 | COc1cc2cc(NC(=O)c3ccc(O)c(CC=C(C)C)c3)c(=O)oc2c(C)c1OCCCN(C)C |  | 5.86 |
| < 4.00 | < 4.00 | COc1cccc(-c2cc(C(=O)Nc3cc4ccc(OS(C)(=O)=O)c(OC)c4oc3=O)ccc2OC)c1 | 6.06 |  |
| 6.04 | 5.81 | COc1c(OC2CCN(C)CC2)ccc2cc(NC(=O)c3ccc(O)c(CC=C(C)C)c3)c(=O)oc12 |  | 5.45 |
| 4.71 | 4.69 | COc1cccc(-c2cc(C(=O)Nc3cc4cc(OC)c(OCC(O)CO)c(C)c4oc3=O)ccc2OC)c1 (stereo not given) |  |  |
| < 4.00 | < 4.00 | COc1cccc(-c2cc(C(=O)Nc3cc4cc(OC)c(OC5CC(C)(C)C[C@@H](O)[C@H]5O)c(C)c4oc3=O)ccc2OC)c1 (stereo not given in full) |  |  |
| 5.12 | 4.73 | COc1cccc(-c2cc(C(=O)Nc3cc4ccc(OC5OC(C)(C)[C@H](OC)[C@@H](O)[C@H]5O)c(C)c4oc3=O)ccc2OC)c1 (stereo not given in full) |  |  |
|  |  | CC(C)=CCc1cc(C(=O)Nc2cc3ccc(OCCCN(C)C)c(C)c3oc2=O)ccc1O |  | 5.74 |
|  |  | CC(=O)Oc1ccc(C(=O)Nc2cc3ccc(OCCCN(C)C)c(C)c3oc2=O)cc1CC=C(C)C |  | 5.85 |
| 5.06 | 4.02 | COc1cccc(-c2cc(C(=O)Nc3cc4ccc(O[C@H]5C[C@H](O)CCO5)c(OC)c4oc3=O)ccc2OC)c1 | 4.94 |  |

| SMILES | pIC50 [1] | pIC50 [2] | pIC50 [3] | pIC50 [4] |
| --- | --- | --- | --- | --- |
| CNC(=O)Oc1ccc2cc(NC(=O)c3ccc(OC)c(-c4cccc(OC)c4)c3)c(=O)oc2c1OC | < 4.00 | 5.18 | 5.63 | 5.77 |
| CNC(=O)Oc1c(OC)cc2cc(NC(=O)c3ccc(OC)c(-c4cccc(OC)c4)c3)c(=O)oc2c1C | 5.82 | 5.11 | 5.32 | 5.50 |
| COc1cccc(-c2cc(C(=O)Nc3cc4ccc(OC(=O)N(C)C)c(OC)c4oc3=O)ccc2OC)c1 | < 4.00 | < 4.00 | 4.80 | 4.94 |
| COc1cccc(-c2cc(C(=O)Nc3cc4ccc(OC(=O)N(C)C)c(C)c4oc3=O)ccc2OC)c1 | 4.40 | 4.13 | 5.27 | < 4.00 |
| CNC(=O)Oc1ccc2cc(NC(=O)c3ccc(OC)c(-c4cccc(OC)c4)c3)c(=O)oc2c1C | 5.62 | 5.76 | 5.43 | 5.28 |
| CO[C@H]1[C@H](OC(=O)c2ccc(C)[nH]2)[C@H](O)[C@@H](Oc2ccc3c(O)c(NC(=O)c4c[nH]c(C(=O)Nc5c(O)c6ccc(O[C@H]7OC(C)(C)[C@@H](OC)[C@H](OC(=O)c8ccc(C)[nH]8)[C@@H]7O)c(C)c6oc5=O)c4C)c(=O)oc3c2C)OC1(C)C [COUMERMYCIN A1] | 4.15 |  |  |  |

Reference: ChEMBL document CHEMBL1795208 (J Med Chem, 2011)
